From BindingDB's records for doi:10.1016/j.ejmech.2016.08.061 (South China University of Technology, 2017)

What was measured:
[1] = biological target: Cholinesterase (Equus caballus, UniProt P81908); assay: Irreversible inhibition of equine serum BuChE assessed as second order carbamylation rate constant using S-butyrylthiocholine iodide as substrate preincubated up to 45 mins followed by substrate addition measured after 5 mins; conditions: read-out: kon (M-1-s-1)
Method in brief: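 Equine BChE, pH 8, 37°C, was preincubated for 1, 2, 4, 8, 15, 30 and 45 min with inhibitor at 1×10^-7 to 5×10^-6 M (seven levels). Residual activity was read by Ellman with BTCh and normalised to a water control at each time. kobs came from a one-phase exponential decay fit; k_I1 came from the linear kobs versus concentration relation.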

[2] = biological target: Cholinesterase (Homo sapiens, UniProt P06276); assay: Irreversible inhibition of human plasma BuChE assessed as second order carbamylation rate constant using S-butyrylthiocholine iodide as substrate preincubated up to 45 mins followed by substrate addition measured after 5 mins; conditions: read-out: kon (M-1-s-1)
Sequence of Cholinesterase (Homo sapiens, UniProt P06276) (P06276 whole entry): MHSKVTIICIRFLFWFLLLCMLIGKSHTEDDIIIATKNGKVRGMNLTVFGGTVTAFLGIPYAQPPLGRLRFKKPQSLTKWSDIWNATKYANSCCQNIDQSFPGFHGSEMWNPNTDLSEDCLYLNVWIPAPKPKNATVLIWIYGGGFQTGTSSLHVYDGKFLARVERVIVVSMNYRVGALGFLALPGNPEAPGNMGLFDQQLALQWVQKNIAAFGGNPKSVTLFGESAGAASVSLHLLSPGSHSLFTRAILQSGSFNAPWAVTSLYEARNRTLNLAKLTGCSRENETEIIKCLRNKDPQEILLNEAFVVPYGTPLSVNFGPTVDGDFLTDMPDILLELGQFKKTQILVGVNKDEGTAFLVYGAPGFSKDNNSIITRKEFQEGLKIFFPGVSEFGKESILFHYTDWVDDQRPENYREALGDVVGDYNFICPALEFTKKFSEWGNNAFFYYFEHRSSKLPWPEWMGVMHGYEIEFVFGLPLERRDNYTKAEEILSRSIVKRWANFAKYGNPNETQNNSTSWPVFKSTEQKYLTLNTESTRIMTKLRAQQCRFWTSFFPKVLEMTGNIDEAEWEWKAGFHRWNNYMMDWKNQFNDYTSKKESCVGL
Method in brief: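 Diluted human plasma BChE was preincubated for 1–45 min with inhibitor at 5×10^-9, 1×10^-8, 2.5×10^-8 and 5×10^-8 M. Residual Ellman activity with BTCh at pH 8 was normalised to a water control. kobs came from a one-phase exponential fit; k_I1 came from the slope of kobs versus concentration.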

Sequence of Cholinesterase (Equus caballus, UniProt P81908) (P81908 whole entry): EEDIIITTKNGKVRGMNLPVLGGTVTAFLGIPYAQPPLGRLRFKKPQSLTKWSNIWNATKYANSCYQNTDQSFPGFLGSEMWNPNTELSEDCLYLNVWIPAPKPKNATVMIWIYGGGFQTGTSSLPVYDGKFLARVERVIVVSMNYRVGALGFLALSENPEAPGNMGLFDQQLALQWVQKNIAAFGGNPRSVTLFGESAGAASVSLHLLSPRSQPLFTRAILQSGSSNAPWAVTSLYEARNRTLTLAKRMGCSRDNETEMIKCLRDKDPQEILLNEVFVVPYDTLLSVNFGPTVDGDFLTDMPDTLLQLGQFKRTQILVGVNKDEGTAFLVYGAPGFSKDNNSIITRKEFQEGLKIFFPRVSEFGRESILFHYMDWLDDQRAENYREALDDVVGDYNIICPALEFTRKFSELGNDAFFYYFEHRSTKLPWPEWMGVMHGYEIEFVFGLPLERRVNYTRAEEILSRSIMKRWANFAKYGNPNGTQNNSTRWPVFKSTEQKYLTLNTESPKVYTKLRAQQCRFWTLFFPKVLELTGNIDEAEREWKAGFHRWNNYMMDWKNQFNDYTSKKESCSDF

SMILES | kon [1] [M⁻¹ s⁻¹] | kon [2] [M⁻¹ s⁻¹]
CCC(C)(C)NCC(O)c1cc(OC(=O)N(C)C)cc(OC(=O)N(C)C)c1 (centres undefined) | 2370 | 100000
CCN(C)C(=O)Oc1cc(OC(=O)N(C)CC)cc(C(O)CNC(C)(C)CC)c1 (centres undefined) | 2480 | 122000
